Measured values gathered from unrelated publications.
Compare with care: the assays were run in different laboratories.
Target: NT-3 growth factor receptor (NTRK3, Homo sapiens, UniProt Q16288)

CN(c1nccc(-c2cnn3ncccc23)n1)C1CC1
remaining binding (binding; 1 µM): 100%

COc1ncc2cc3ccccc3nc2c1C#N
remaining binding (cell-free assay; competition with immobilised ligand; 5 µM): 74%

O=c1nc(-c2ccccn2)sc2ccccc12
remaining binding (cell-free assay; competition with immobilised ligand; 1 µM): 72%

c1cncc(-c2cccc(Nc3nccc(NC4CCCCC4)n3)c2)c1
remaining binding (binding; competition with immobilised ligand; 10 µM): 27%

C[C@@H]1CCN(c2nccc(-c3cnn4ncccc34)n2)C1
remaining binding (binding; 1 µM): 70%

FC(F)(F)Oc1cccc(-c2cnc3ccc(-c4ccncc4)nn23)c1
remaining binding (cell-free assay; competition with immobilised ligand; 5 µM): 20%

Cc1cc(NC(=O)c2cccc(S(F)(F)(F)(F)F)c2)cc(-n2ccn3nc(-c4cccnc4)cc23)c1
remaining binding (cell-free assay; competition with immobilised ligand; 1 µM): 27.2%

N[C@@H]1CCN(c2nccc(-c3cnn4ncccc34)n2)C1
remaining binding (binding; 1 µM): 100%

CCN1CCN(Cc2ccc(C(=O)Nc3ccc(C)c(Oc4ccc5c(c4)CC(=O)N5)c3)cc2C(F)(F)F)CC1
remaining binding (binding; competition with immobilised ligand; 1 µM): 68%

CN(C)c1nccc(-c2cnn3ncccc23)n1
remaining binding (binding; 1 µM): 72%

CNC(=O)Nc1ccc2c(c1)CC[C@@]21OC(=O)N(CC(=O)N(Cc2ccc(F)cc2)[C@@H](C)C(F)(F)F)C1=O
remaining binding (cell-free assay; competition with immobilised ligand; 1 µM): 84%

O=C(NCCCN1CCOCC1)c1ccc(Nc2nccc(-c3cc4ccccc4s3)n2)cc1
remaining binding (binding; competition with immobilised ligand; 1 µM): 75%

COc1cnc(Nc2cccc(S(N)(=O)=O)c2)nc1N1CCN(c2ccccc2)C(=O)C1
remaining binding (binding; competition with immobilised ligand; 1 µM): 100%

O=C(c1ccc(Nc2ncc(Cl)c(-c3ccc(Cl)s3)n2)cc1)N1CCC(N2CCCC2)CC1
remaining binding (binding; competition with immobilised ligand; 1 µM): 24%

O=C(N1CCS(=O)(=O)CC1)N1C[C@H](c2ccc(OC(F)(F)F)cc2)C[C@H](c2nc(C3CC3)no2)C1
remaining binding (cell-free assay; competition with immobilised ligand; 1 µM): 100%

O=C(c1ccc(Nc2ncc(Cl)c(-c3cc4ccccc4s3)n2)cc1)N1CCC(N2CCCC2)CC1
remaining binding (binding; competition with immobilised ligand; 1 µM): 36%

CSc1cccnc1N1CCN(Cc2nc3ccccc3[nH]2)CC1
remaining binding (cell-free assay; competition with immobilised ligand; 1 µM): 83%

O=C(Nc1c[nH]nc1C(=O)NC1CCNCC1)c1cc(F)cc(F)c1
remaining binding (binding; competition with immobilised ligand; 1 µM): 100%

CCC(=O)N[C@H]1CC[C@@H](C(=O)N(C)c2ccc(-c3nc4ccccc4o3)cc2)C1
remaining binding (cell-free assay; competition with immobilised ligand; 1 µM): 32%

c1cnn2ncc(-c3ccnc(N4CCC45COC5)n3)c2c1
remaining binding (binding; 1 µM): 73%

O=C(NCc1ncc(C(F)(F)F)cc1Cl)c1ccc2c(c1)C1(CCS(=O)(=O)CC1)[C@@H](C1CC1)N2S(=O)(=O)c1ccc(F)cc1
remaining binding (cell-free assay; competition with immobilised ligand; 1 µM): 71%

CC1CCCN1c1nccc(-c2cnn3ncccc23)n1 (stereo not shown)
remaining binding (binding; 1 µM): 100%
